Converted amounts (≈) assume the structure as drawn.
Key:
[1] = tested on: P388; test: Median survival time of test animals compared to controls at 5 mg/kg (ip) against P388 Lymphocytic Leukemia in mice; type: functional, Mus musculus
Method in brief: (§1)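 P388 leukemia cells were given ip to male CDF1 mice. Dosing started 24 h later: nine daily ip doses given as suspensions in Klucel (hydroxypropylcellulose) or in water. Toxicity day was day 5 and evaluation was on day 30. The value is % T/C of median survival time against untreated controls, with a parallel positive-control arm.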

[2] = tested on: P388; test: Log of the tumor cell population at the end of treatment at 40 mg/kg (ip) against P388 Lymphocytic Leukemia in mice; type: functional, Mus musculus
[3] = tested on: P388; test: Median survival time of test animals compared to controls at 50 mg/kg (ip) against P388 Lymphocytic Leukemia in mice; type: functional, Mus musculus
Method in brief: (§2)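 P388 leukemia cells were inoculated ip into male CDF1 mice. Treatment began 24 h later, given ip as five daily doses, either as a Klucel (hydroxypropylcellulose) suspension or as an aqueous solution. Acute toxicity was assessed on day 5 and results were read on day 30. The value is median survival of treated versus control mice, as % T/C.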

[4] = tested on: P388; test: Log of the tumor cell population at the end of treatment at 20 mg/kg (ip) against P388 Lymphocytic Leukemia in mice; type: functional, Mus musculus
[5] = tested on: P388; test: Weight difference at 10 mg/kg (ip)against P388 Lymphocytic Leukemia in mice; type: functional, Mus musculus
Method in brief: (§3)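 Male CDF1 mice inoculated ip with P388 leukemia cells. Nine daily ip doses beginning 24 h later, as suspensions in Klucel or water. Acute toxicity evaluated day 5. Weight difference reported as treated minus control (g).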

[6] = tested on: P388; test: Weight difference at 2.5 mg/kg (ip)against P388 Lymphocytic Leukemia in mice; type: functional, Mus musculus; method in brief: as §3
[7] = tested on: P388; test: Log of the tumor cell population at the end of treatment at 10 mg/kg (ip) against P388 Lymphocytic Leukemia in mice; type: functional, Mus musculus
[8] = tested on: P388; test: Median survival time of test animals compared to controls at 2.5 mg/kg (ip) against P388 Lymphocytic Leukemia in mice; type: functional, Mus musculus
Method in brief: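 P388 leukemia cells given ip to male CDF1 mice; ip dosing began 24 h later, nine daily doses, as suspensions in Klucel (hydroxypropylcellulose) or water. Acute toxicity checked on day 5. Survival read on day 30 as median survival time of treated versus control mice (% T/C). Weight difference is treated minus control, in grams.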

[9] = tested on: P388; test: Median survival time of test animals compared to controls at 25 mg/kg (ip) against P388 Lymphocytic Leukemia in mice; type: functional, Mus musculus; method in brief: as §2
[10] = tested on: P388; test: Weight difference at 25 mg/kg (ip)against P388 Lymphocytic Leukemia in mice; type: functional, Mus musculus
Method in brief: (§4)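 Male CDF1 mice given 6×10^6 leukemia cells ip. Five daily ip doses beginning 24 h later, as Klucel suspension or aqueous solution. Acute toxicity on day 5; survival assessed on day 30. Weight difference reported as treated minus control (g).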

[11] = tested on: P388; test: Log of the tumor cell population at the end of treatment at 12.5 mg/kg (ip) against P388 Lymphocytic Leukemia in mice; type: functional, Mus musculus
[12] = tested on: P388; test: Log of the tumor cell population at the end of treatment at 50 mg/kg (ip) against P388 Lymphocytic Leukemia in mice; type: functional, Mus musculus
[13] = tested on: P388; test: Log of the tumor cell population at the end of treatment at 25 mg/kg (ip) against P388 Lymphocytic Leukemia in mice; type: functional, Mus musculus
[14] = tested on: P388; test: Log of the tumor cell population at the end of treatment at 5 mg/kg (ip) against P388 Lymphocytic Leukemia in mice; type: functional, Mus musculus
[15] = tested on: P388; test: Weight difference at 50 mg/kg (ip)against P388 Lymphocytic Leukemia in mice; type: functional, Mus musculus; method in brief: as §4
[16] = Water solubility of the compound; type: ADME; conditions: read-out: S
Method in brief: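 Excess bis(carbamate) (30-60 mg) in 2 mL distilled water, vortexed 10 min, filtered through Teflon wool and diluted. UV absorbance read at 291 nm. Concentration from a linear Beer's law calibration made with a salt standard (r = 0.998).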

[17] = tested on: P388; test: Median survival time of test animals compared to controls at 20 mg/kg (ip) against P388 Lymphocytic Leukemia in mice; type: functional, Mus musculus; method in brief: as §1
[18] = tested on: P388; test: Weight difference at 12.5 mg/kg (ip)against P388 Lymphocytic Leukemia in mice; type: functional, Mus musculus
Method in brief: (§5)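 P388 leukemia cells inoculated ip into male CDF1 mice; ip treatment started 24 h later, five daily doses, as Klucel (hydroxypropylcellulose) suspension or aqueous solution. Acute toxicity on day 5. Day-30 median survival of treated versus control mice expressed as % T/C. Weight difference is treated minus control, in grams.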

[19] = tested on: P388; test: Weight difference at 100 mg/kg (ip)against P388 Lymphocytic Leukemia in mice; type: functional, Mus musculus; method in brief: as §4
[20] = tested on: P388; test: Log of the tumor cell population at the end of treatment at 80 mg/kg (ip) against P388 Lymphocytic Leukemia in mice; type: functional, Mus musculus
[21] = tested on: P388; test: Weight difference at 20 mg/kg (ip)against P388 Lymphocytic Leukemia in mice; type: functional, Mus musculus; method in brief: as §3
[22] = tested on: P388; test: Median survival time of test animals compared to controls at 80 mg/kg (ip) against P388 Lymphocytic Leukemia in mice; type: functional, Mus musculus; method in brief: as §1
[23] = tested on: P388; test: Median survival time of test animals compared to controls at 100 mg/kg (ip) against P388 Lymphocytic Leukemia in mice; type: functional, Mus musculus; method in brief: as §2
[24] = tested on: P388; test: Median survival time of test animals compared to controls at 12.5 mg/kg (ip) against P388 Lymphocytic Leukemia in mice; type: functional, Mus musculus; method in brief: as §5
[25] = tested on: P388; test: Log of the tumor cell population at the end of treatment at 100 mg/kg (ip) against P388 Lymphocytic Leukemia in mice; type: functional, Mus musculus
[26] = tested on: P388; test: Weight difference at 80 mg/kg (ip)against P388 Lymphocytic Leukemia in mice; type: functional, Mus musculus; method in brief: as §3
[27] = tested on: P388; test: Weight difference at 5 mg/kg (ip)against P388 Lymphocytic Leukemia in mice; type: functional, Mus musculus; method in brief: as §3
[28] = tested on: P388; test: Weight difference at 40 mg/kg (ip)against P388 Lymphocytic Leukemia in mice; type: functional, Mus musculus; method in brief: as §3
[29] = tested on: P388; test: Median survival time of test animals compared to controls at 6.25 mg/kg (ip) against P388 Lymphocytic Leukemia in mice; type: functional, Mus musculus; method in brief: as §2
[30] = tested on: P388; test: Median survival time of test animals compared to controls at 40 mg/kg (ip) against P388 Lymphocytic Leukemia in mice; type: functional, Mus musculus; method in brief: as §1
[31] = tested on: P388; test: Median survival time of test animals compared to controls at 10 mg/kg (ip) against P388 Lymphocytic Leukemia in mice; type: functional, Mus musculus; method in brief: as §1
[32] = tested on: P388; test: Weight difference at 6.25 mg/kg (ip)against P388 Lymphocytic Leukemia in mice; type: functional, Mus musculus; method in brief: as §4
[33] = tested on: P388; test: Log of the tumor cell population at the end of treatment at 6.25 mg/kg (ip) against P388 Lymphocytic Leukemia in mice; type: functional, Mus musculus
[34] = Half life was determined

## CC(C)NC(=O)OCc1c(COC(=O)NC(C)C)c(-c2ccc(Cl)c(Cl)c2)n2c1CCC2
[1]
  T/C: 127%
[2]
  Log cell kill: -1.25
[3]
  T/C: 205%
[4]
  Log cell kill: -1.41
[5]
  Weight change: -0.7 g
[6]
  Weight change: -0.5 g
[7]
  Log cell kill: -1.44
[8]
  Log cell kill: -1.52
  T/C: 135%
[9]
  T/C: 179%
[10]
  Weight change: -3.9 g
[11]
  Log cell kill: 1.7
[12]
  Log cell kill: 5.25
[13]
  Log cell kill: 3.16
[14]
  Log cell kill: -1.63
[15]
  Weight change: -5.3 g
[16]
  solubility: 0.00126 mM (≈ 0.608 µg/mL)
[17]
  T/C: 144%
[18]
  Weight change: -3.4 g
[19]
  Weight change: -5.6 g
[20]
  Log cell kill: -1.64
[21]
  Weight change: -1.8 g
[22]
  T/C: 126%
[23]
  T/C: 110%
[24]
  T/C: 160%
[25]
  Log cell kill: -1.4
[26]
  Weight change: -4 g
[27]
  Weight change: -0.8 g
[28]
  Weight change: -2.6 g
[29]
  T/C: 164%
[30]
  T/C: 155%
[31]
  T/C: 141%
[32]
  Weight change: -2.8 g
[33]
  Log cell kill: 2.01
[34]
  half-life: 13 min

## CC(C)NC(=O)OCc1c(COC(=O)NC(C)C)c(-c2ccc(Cl)c(Cl)c2)n2c1CC(OC(=O)CCC(=O)[O-])C2.[K+] (configuration not stated)
[16]
  solubility: 38.8 mM
[34]
  half-life: 92 min

Source: ChEMBL document CHEMBL1122293, “Synthesis, evaluation of chemical reactivity, and murine antineoplastic activity of 2-hydroxy-5-(3,4-dichlorophenyl)-6,7-bis(hydroxymethyl)-2,3-dihydro-1H- pyrrolizine bis(2-propylcarbamate) and 2-acyloxy derivatives as potential water-soluble prodrugs” (J Med Chem, 1983)
